Reference: ChEMBL document CHEMBL1145031, “Rational design, synthesis, and structure-activity relationships of novel factor Xa inhibitors: (2-substituted-4-amidinophenyl)pyruvic and -propionic acids” (J Med Chem, 2003)

Legend:
[1] = target: Thrombin and coagulation factor X (Homo sapiens) (UniProt P00734+P00742); assay: Selectivity for factor Xa (fXa) versus thrombin; type: protein assay
Prothrombin = Prothrombin (Homo sapiens, UniProt P00734); assay: Inhibitory activity against thrombin
How it was run: (§1)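 Chromogenic assay at room temperature in pH 8.4 buffer (0.1 M Tris, 0.2 M NaCl, 0.1% PEG-6000, 0.02% Tween20). For fXa, 4.5 nM enzyme with 200 μM S-2222; for thrombin, 1.1 nM enzyme with 100 μM S-2238 (final). Inhibitor and enzyme preincubated 10 min, then substrate added. p-Nitroaniline release read at 405 nm for 16 min. IC50 taken from initial velocities; apparent Ki scaled from IC50 ratios against a standard inhibitor's Ki from a double reciprocal plot.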

Coagulation factor X = Coagulation factor X (Homo sapiens, UniProt P00742); assay: Inhibitory activity against Coagulation factor X (fXa); how it was run: as §1
Coagulation factor X, sequence (P00742 41-179 limits assumed): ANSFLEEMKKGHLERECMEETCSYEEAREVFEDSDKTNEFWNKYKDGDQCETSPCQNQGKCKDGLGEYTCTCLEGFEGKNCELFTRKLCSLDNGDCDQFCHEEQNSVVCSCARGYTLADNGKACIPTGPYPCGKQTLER
Coagulation factor X, sequence (P00742 235-488 limits assumed): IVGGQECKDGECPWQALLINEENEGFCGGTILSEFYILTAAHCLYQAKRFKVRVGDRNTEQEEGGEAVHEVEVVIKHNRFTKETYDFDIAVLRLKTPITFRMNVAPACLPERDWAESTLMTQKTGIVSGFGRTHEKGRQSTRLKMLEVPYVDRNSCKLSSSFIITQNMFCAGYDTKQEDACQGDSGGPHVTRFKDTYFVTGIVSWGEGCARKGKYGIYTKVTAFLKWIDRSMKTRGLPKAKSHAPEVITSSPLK

Homo sapiens = species on record: Homo sapiens; assay: Concentration required to double the prothrombin time(PT) in human plasma was determined; type: functional
[2] = Oral bioavailability; type: ADME, organism-based; details: eutheria, in vivo
How it was run: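 Overnight-fasted male cynomolgus monkeys received 10 mg/kg orally by gastric tube, or 0.3 or 1.0 mg/kg intravenously. Saphenous vein blood was drawn into trisodium citrate before dosing and at several times up to 24 h. Plasma drug levels were measured by HPLC.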

Monkey = assay: Concentration required to double the prothrombin time (PT) in plasma of cynomolgus monkey

Thrombin and coagulation factor X (Homo sapiens), sequence (P00742 whole entry, looked up, other chains not shown): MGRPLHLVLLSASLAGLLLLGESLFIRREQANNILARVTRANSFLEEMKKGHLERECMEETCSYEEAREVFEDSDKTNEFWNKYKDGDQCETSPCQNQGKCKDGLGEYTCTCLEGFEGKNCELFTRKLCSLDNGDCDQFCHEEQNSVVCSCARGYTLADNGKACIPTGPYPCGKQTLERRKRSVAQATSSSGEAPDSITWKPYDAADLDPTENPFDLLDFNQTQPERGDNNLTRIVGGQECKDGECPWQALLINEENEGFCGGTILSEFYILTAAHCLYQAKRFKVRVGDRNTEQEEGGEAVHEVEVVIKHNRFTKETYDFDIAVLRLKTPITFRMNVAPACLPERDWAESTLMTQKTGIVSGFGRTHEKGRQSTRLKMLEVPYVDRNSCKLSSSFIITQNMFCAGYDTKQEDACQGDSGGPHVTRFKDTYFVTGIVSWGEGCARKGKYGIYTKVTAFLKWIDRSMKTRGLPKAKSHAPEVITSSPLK

Ratio [1] | Ki (Prothrombin) [µM] | Ki (Coagulation factor X) [µM] | bioavailability [2] [%] | Structure (SMILES) | PT (Homo sapiens) [µM] | PT (Monkey) [µM]
> 45000 | > 1500 | 0.033 |  | CC(=N)N1CCC(Oc2ccc(C(=O)NCCOc3cc(C(=N)N)ccc3CCC(=O)O)cc2)CC1 |  | 
49000 | 540 | 0.011 | 12 | CC(=N)N1CCC(Oc2ccc(C(=O)N[C@@H](COc3cc(C(=N)N)ccc3CC(=O)C(=O)O)CC(=O)O)cc2)CC1 | 0.38 | 0.38
38000 | 680 | 0.018 |  | N=C(N)c1ccc(CC(=O)C(=O)O)c(OC[C@@H](CC(=O)O)NC(=O)C2CCN(c3ccncc3)CC2)c1 |  | 
3200 | 710 | 0.22 |  | N=C(N)c1ccc(C(=O)NCCOc2cccc(C(=N)N)c2)cc1 |  | 
> 35000 | > 1500 | 0.043 | 6 | N=C(N)c1ccc(CCC(=O)O)c(OCCNC(=O)C2CCN(c3ccncc3)CC2)c1 | 0.42 | 0.7

Further lines, the compound ahead of its results:

Structure (SMILES) | Ratio [1] | Ki (Prothrombin) [µM] | Ki (Coagulation factor X) [µM] | bioavailability [2] [%] | PT (Homo sapiens) [µM] | PT (Monkey) [µM]
N=C(N)c1cccc(OCCNC(=O)c2ccccc2)c1 | 290 | 800 | 2.8 |  |  | 
N=C(N)c1cccc(OCCNC(=O)C2CCN(c3ccncc3)CC2)c1 | 3500 | 1000 | 0.29 |  |  | 
N=C(N)c1ccc(CC(=O)C(=O)O)c(OCCNC(=O)C2CCN(c3ccncc3)CC2)c1 | 6700 | 140 | 0.021 | 12 | 0.22 | 0.22
CC(=N)N1CCC(Oc2ccc(C(=O)NCCOc3cc(C(=N)N)ccc3CC(=O)C(=O)O)cc2)CC1 | 2700 | 53 | 0.02 |  | 0.2 | 0.12
N=C(N)c1cccc(OCCNC(=O)c2ccc(C(=O)N3CCCC3)cc2)c1 | 5500 | 110 | 0.02 |  |  | 
CC(=N)N1CCC(Oc2ccc(C(=O)NCCOc3cccc(C(=N)N)c3)cc2)CC1 | 2600 | 440 | 0.17 |  |  | 
N=C(N)c1ccc(C(=O)NCCOc2cc(C(=N)N)ccc2CC(=O)C(=O)O)cc1 | 1500 | 38 | 0.026 |  |  | 
N=C(N)c1ccc(CC(=O)C(=O)O)c(OCCNC(=O)c2ccc(C(=O)N3CCCC3)cc2)c1 | 8000 | 24 | 0.003 |  |  | 
N=C(N)c1ccc(C(=O)N[C@@H](COc2cccc(C(=N)N)c2)CC(=O)O)cc1 | > 54000 | > 1500 | 0.028 |  |  | 
N=C(N)c1ccc(C(=O)N[C@H](COc2cccc(C(=N)N)c2)CC(=O)O)cc1 | > 8800 | > 1500 | 0.17 |  |  | 
